Source: ChEMBL document CHEMBL3046880, “Syntheses and herbicidal activities of novel triazolinone derivatives” (J Agric Food Chem, 2008)

Tests used:
Format in all cases: functional
Chenopodium album = test: Herbicidal activity against Chenopodium album assessed as growth inhibition at 150 g of active ingredient/ha administered using post-emergence treatment measured 15 days post treatment protocol under greenhouse conditions
In short: (§1)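 Test agents were formulated as 100 g/L emulsified concentrates (DMF solvent, TW-80 emulsifier), diluted with water and sprayed postemergence on pot-grown weeds. Seeds were sown 1-3 cm deep in clay soil (pH 6.5, 1.6% organic matter, 37.3% clay, CEC […]) and grown at 15–30 °C in a greenhouse. Dicots were treated at the two-leaf stage. Untreated and DMF-treated plants served as controls. Activity was scored visually 15 days after treatment.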

Digitaria sanguinalis = test: Herbicidal activity against Digitaria sanguinalis (hairy crabgrass) assessed as growth inhibition at 150 g of active ingredient/ha administered using post-emergence treatment measured 15 days post treatment protocol under greenhouse conditions; in short: as §1
Echinochloa crus-galli = test: Herbicidal activity against Echinochloa crus-galli (barnyard grass) assessed as growth inhibition at 150 g of active ingredient/ha administered using post-emergence treatment measured 15 days post treatment protocol under greenhouse conditions; in short: as §1
Setaria viridis = test: Herbicidal activity against Setaria viridis (green foxtail) assessed as growth inhibition at 150 g of active ingredient/ha administered using post-emergence treatment measured 15 days post treatment protocol under greenhouse conditions; in short: as §1
Amaranthus retroflexus = test: Herbicidal activity against Amaranthus retroflexus assessed as growth inhibition at 150 g of active ingredient/ha administered using post-emergence treatment measured 15 days post treatment protocol under greenhouse conditions; in short: as §1
Brassica juncea = test: Herbicidal activity against Brassica juncea assessed as growth inhibition at 150 g of active ingredient/ha administered using post-emergence treatment measured 15 days post treatment protocol under greenhouse conditions; in short: as §1

SMILES | growth inhibition (GI) (Chenopodium album) | growth inhibition (GI) (Digitaria sanguinalis) | growth inhibition (GI) (Echinochloa crus-galli) | growth inhibition (GI) (Setaria viridis) | growth inhibition (GI) (Amaranthus retroflexus) | growth inhibition (GI) (Brassica juncea)
Cc1nn(-c2cc(N3C(=O)c4ccccc4C3=O)c(F)cc2Br)c(=O)n1C(F)F | <50% | <50% | <50% | <50% | <50% | <50%
Cc1nn(-c2cc(N3C(=O)C4CCCCC4C3=O)c(Cl)cc2Cl)c(=O)n1C(F)F (stereo not given) | >80% | <50% | <50% | <50% | 100% | <50%
Cc1nn(-c2cc(N3C(=O)c4ccccc4C3=O)c(Br)cc2F)c(=O)n1C(F)F | >80% | >80% | 50% | >80% | 100% | >80%
Cc1nn(-c2cc(N3C(=O)C4=C(CCCC4)C3=O)c(F)cc2Br)c(=O)n1C(F)F | <50% | <50% | <50% | <50% | 50% | 50%
Cc1nn(-c2cc(NC(=O)Nc3ccccc3)c(Cl)cc2Cl)c(=O)n1C(F)F | <50% | <50% | <50% | <50% | <50% | <50%
Cc1nn(-c2cc(N3C(=O)C4CCCCC4C3=O)c(F)cc2Br)c(=O)n1C(F)F (stereo not given) | 50% | <50% | <50% | <50% | <50% | 50%
Cc1nn(-c2cc(NC(=O)Nc3ccccc3)c(F)cc2Br)c(=O)n1C(F)F | <50% | <50% | <50% | <50% | <50% | <50%
Cc1nn(-c2cc(N3C(=O)C4=C(CCCC4)C3=O)ccc2Cl)c(=O)n1C(F)F | <50% | <50% | <50% | <50% | <50% | <50%
Cc1nn(-c2cc(NC(=O)Nc3ccc(Cl)cc3)c(F)cc2Br)c(=O)n1C(F)F | <50% | <50% | <50% | <50% | <50% | <50%
Cc1nn(-c2cc(N3C(=O)C4=C(CCCC4)C3=O)c(Br)cc2F)c(=O)n1C(F)F | 100% | 50% | 50% | 50% | 100% | <50%
Cc1nn(-c2cc(NC(=O)Nc3ccccc3)c(Br)cc2F)c(=O)n1C(F)F | <50% | <50% | <50% | <50% | <50% | <50%
Cc1nn(-c2cc(N3C(=O)C4CCCCC4C3=O)ccc2Cl)c(=O)n1C(F)F (stereo not given) | <50% | <50% | <50% | <50% | <50% | <50%
Cc1nn(-c2cc(NC(=O)Nc3ccccc3)ccc2Cl)c(=O)n1C(F)F | <50% | <50% | <50% | <50% | <50% | <50%
Cc1nn(-c2cc(N3C(=O)c4ccccc4C3=O)c(Cl)cc2Cl)c(=O)n1C(F)F | 100% | 50% | 50% | 50% | 100% | <50%
Cc1nn(-c2cc(N3C(=O)C4=C(CCCC4)C3=O)c(Cl)cc2Cl)c(=O)n1C(F)F | 100% | 50% | 50% | 50% | 100% | <50%
Cc1nn(-c2cc(NC(=O)Nc3ccc(Cl)cc3)ccc2Cl)c(=O)n1C(F)F | <50% | <50% | <50% | <50% | <50% | <50%
Cc1nn(-c2cc(NC(=O)Nc3ccc(Cl)cc3)c(Cl)cc2Cl)c(=O)n1C(F)F | <50% | <50% | <50% | <50% | <50% | <50%
Cc1nn(-c2cc(N3C(=O)c4ccccc4C3=O)ccc2Cl)c(=O)n1C(F)F | <50% | <50% | <50% | <50% | <50% | <50%
Cc1nn(-c2cc(NC(=O)Nc3ccc(Cl)cc3)c(Br)cc2F)c(=O)n1C(F)F | <50% | <50% | <50% | <50% | <50% | <50%
Cc1nn(-c2cc(N3C(=O)C4CCCCC4C3=O)c(Br)cc2F)c(=O)n1C(F)F (stereo not given) | 100% | 50% | 50% | 50% | 100% | 50%
